Test results as given in ChEMBL document CHEMBL2390841, “1,1-Difluoroethyl-substituted triazolothienopyrimidines as inhibitors of a human urea transport protein (UT-B): new analogs and binding model” (Bioorg Med Chem Lett, 2013).

Tests used:
[1] = system: Liver microsomes; assay: Metabolic stability in rat liver microsomes assessed as parent compound remaining after 30 mins; assay type: ADME, Microsome; conditions: 0.5 h
Method in brief: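 Compounds are incubated 30 min with rat liver microsomes plus NADPH, then organic-extracted and analysed by LCMS. Value is percent parent remaining.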

[2] = molecular target: T1, Urea transporter 1 (Mus musculus, UniProt Q8VHL0); assay: Inhibition of UT-B in mouse acetamide-loaded erythrocyte assessed as increase of hypotonic lysis
T1 sequence (Q8VHL0 whole entry): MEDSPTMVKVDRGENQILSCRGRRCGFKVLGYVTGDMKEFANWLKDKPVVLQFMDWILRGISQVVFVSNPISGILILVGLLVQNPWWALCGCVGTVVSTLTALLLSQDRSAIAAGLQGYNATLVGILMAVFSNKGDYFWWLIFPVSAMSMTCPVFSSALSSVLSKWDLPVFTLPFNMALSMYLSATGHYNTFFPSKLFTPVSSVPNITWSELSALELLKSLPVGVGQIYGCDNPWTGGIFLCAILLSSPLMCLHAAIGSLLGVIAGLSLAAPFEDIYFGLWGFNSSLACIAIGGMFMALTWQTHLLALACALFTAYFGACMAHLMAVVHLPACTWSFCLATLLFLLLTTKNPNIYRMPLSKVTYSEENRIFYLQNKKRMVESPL
Method in brief: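 Erythrocytes preloaded with acetamide are diluted into isosmolar PBS. Hypotonic lysis is read as near-infrared light absorbance; blocking UT-B-mediated acetamide efflux increases lysis. IC50 comes from a fit to a single-site saturation model.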

SMILES | Stability [1] [%] | IC50 [2] [nM]
CCc1ccc(S(=O)(=O)c2nnn3c2nc(NCc2cccs2)c2sccc23)cc1 | < 5 | –
Cc1csc(CNc2nc3c(S(=O)(=O)c4ccc(C(C)(F)F)cc4)nnn3c3ccsc23)c1 | 22 | 38
CC(F)(F)c1ccc(S(=O)(=O)c2nnn3c2nc(NCc2ccsc2)c2sccc23)cc1 | 47 | 43
CC(F)(F)c1ccc(S(=O)(=O)c2nnn3c2nc(NCc2ccco2)c2sccc23)cc1 | 14 | 353
CC(F)(F)c1ccc(S(=O)(=O)c2nnn3c2nc(NCc2ccccc2)c2sccc23)cc1 | 79 | > 800
CC(F)(F)c1ccc(S(=O)(=O)c2nnn3c2nc(NCC2CC2)c2sccc23)cc1 | 75 | > 800
CC(F)(F)c1ccc(S(=O)(=O)c2nnn3c2nc(NCC2CCC2)c2sccc23)cc1 | 24 | > 800
